These results are taken from ChEMBL document CHEMBL1152767, “Synthesis and pharmacological evaluation of new arylpiperazines N-[4-[4-(aryl) piperazine-1-yl]-phenyl]-amine derivatives: putative role of 5-HT1A receptors” (2009).

Test [1] has as its system Rattus norvegicus. The test can be described thus: Anxiolytic activity in Wistar rat assessed as decrease in extracellular serotonin level in brain at 3 mg/kg, ip in presence of WAY-100635 relative to control. The format is functional. Further details: scale not given: the % may be the effect or the level left. Particulars: route intraperitoneal. A digest of the protocol: (§1)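 Male Wistar rats dosed ip (vehicle saline/1% tween 80/1% DMSO), WAY-100635 0.5 mg/kg ip 15 min prior where used; decapitated 1 h after dosing, brains frozen at -80 °C. Tissue sonicated in 0.4 M perchloric acid, citrate/phosphate/EDTA added, centrifuged 12,000g at 4 °C; supernatant run on reversed-phase C18 HPLC with fluorescence detection (ex 280, em 340 nm).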

The test system of test [2] is Rattus norvegicus. The test can be described thus: Anxiolytic activity in Wistar rat assessed as total number of entries at 3 mg/kg, ip administered 60 mins before evaluation and measured during 5 mins by elevated plus-maze test. In kind it is functional. As to conditions: route intraperitoneal. A digest of the protocol:
(§2)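 Male Wistar rats, 6–8 weeks, 120–150 g, given test agents ip (2 ml/kg; vehicle saline with 1% tween 80 and 1% DMSO) 60 min before testing; WAY-100635 0.5 mg/kg ip 15 min before treatment where used. Maze: two open, two closed arms 50 × 10 cm, raised 50 cm; rat placed centrally facing open arm; 5 min video recording; mean ± S.E.M., n = 8.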

In test [3] the test system is Rattus norvegicus. The test can be described thus: Anxiolytic activity in ip dosed Wistar rat assessed as decrease in glutathione reductase activity in brain. Also noted: scale not given: the % may be the effect or the level left. In kind it is functional. A digest of the protocol: (§3)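 Rat brain homogenised at 20% in 0.1 M potassium phosphate pH 7.4 with 0.25 M sucrose; spun 800g then 10,500g (4 °C) to give post-mitochondrial supernatant for glutathione reductase, and further 36,000g 1 h for cytosol for glyoxalase 1 (modified Racker method); protein by Lowry with BSA standard.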

In test [4] the test system is Rattus norvegicus. Kind of test: Anxiolytic activity in Wistar rat assessed as decrease in extracellular serotonin level in brain at 3 mg/kg, ip relative to control. In kind it is functional, organism-based. Also noted: dose 3 mg/kg. A digest of the protocol:
as §1

Test [5] concerns Rattus norvegicus. Kind of test: Anxiolytic activity in ip dosed Wistar rat assessed as decrease in extracellular serotonin level in brain coadministered with WAY-100635 relative to control. In kind it is functional. Further details: scale not given: the % may be the effect or the level left. A digest of the protocol:
as §1

Test [6] concerns Rattus norvegicus. The test can be described thus: Anxiolytic activity in Wistar rat assessed as time spent into open arms at 3 mg/kg, ip administered 60 mins before evaluation and measured during 5 mins by elevated plus-maze test. In kind it is functional. As to conditions: route intraperitoneal. A digest of the protocol:
as §2

Test [7] concerns Rattus norvegicus. Kind of test: Anxiolytic activity in Wistar rat assessed as number of entries into open arms at 3 mg/kg, ip administered 60 mins before evaluation and measured during 5 mins by elevated plus-maze test. The format is functional. As to conditions: route intraperitoneal. A digest of the protocol:
as §2

Test [8] has as its system Rattus norvegicus. Kind of test: Anxiolytic activity in ip dosed Wistar rat assessed as decrease in glyoxalase 1 activity in brain. In kind it is functional. Further details: scale not given: the % may be the effect or the level left. A digest of the protocol: as §3
In test [9] the test system is Rattus norvegicus. The test can be described thus: Anxiolytic activity in Wistar rat assessed as blocked of time spent into open arms at 3 mg/kg, ip administered 60 mins before evaluation and measured during 5 mins by elevated plus-maze test in presence of 0.5 mg/kg, ip WAY-100635. In kind it is functional, organism-based. A digest of the protocol:
as §2

Test [10] relates to Rattus norvegicus. The test can be described thus: Anxiolytic activity in Wistar rat assessed as number of entries into closed arms at 3 mg/kg, ip administered 60 mins before evaluation and measured during 5 mins by elevated plus-maze test. In kind it is functional. Particulars: route intraperitoneal. A digest of the protocol: as §2
In test [11] the test system is Rattus norvegicus. The test can be described thus: Anxiolytic activity in Wistar rat assessed as decrease in time spent into open arms treated ip 60 mins before evaluation and measured during 5 mins by elevated plus-maze test in presence of WAY-100635. In kind it is functional. Further details: scale not given: the % may be the effect or the level left. A digest of the protocol:
as §2

The subject of test [12] is Rattus norvegicus. Kind of test: Anxiolytic activity in Wistar rat assessed as time spent into open arms at 5 mg/kg, ip administered 60 mins before evaluation and measured during 5 mins by elevated plus-maze test. In kind it is functional. As to conditions: route intraperitoneal. A digest of the protocol: (§4)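 Male Wistar rats, 6–8 weeks, 120–150 g, housed at 25 ± 2 °C with free food and water. Dosed ip at 2 ml/kg in saline with 1% tween 80 and 1% DMSO, which alone served as control; n = 8. Maze arms 50 × 10 cm, 50 cm above floor. Rat placed centrally facing an open arm, recorded by camera between 9:00 and 15:00 h.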

Test [13] concerns Rattus norvegicus. The test can be described thus: Anxiolytic activity in Wistar rat assessed as number of entries into open arms at 5 mg/kg, ip administered 60 mins before evaluation and measured during 5 mins by elevated plus-maze test. As to conditions: route intraperitoneal. The format is functional. A digest of the protocol:
as §4

The subject of test [14] is Rattus norvegicus. The test can be described thus: Anxiolytic activity in Wistar rat assessed as number of entries into closed arms at 5 mg/kg, ip administered 60 mins before evaluation and measured during 5 mins by elevated plus-maze test. Particulars: route intraperitoneal. The format is functional. A digest of the protocol: as §4
In test [15] the test system is Rattus norvegicus. Kind of test: Anxiolytic activity in Wistar rat assessed as total number of entries at 5 mg/kg, ip administered 60 mins before evaluation and measured during 5 mins by elevated plus-maze test. The format is functional. Particulars: route intraperitoneal. A digest of the protocol:
as §4

In test [16] the test system is Rattus norvegicus. Kind of test: Anxiolytic activity in Wistar rat assessed as total number of entries at 1 mg/kg, ip administered 60 mins before evaluation and measured during 5 mins by elevated plus-maze test. The format is functional. Particulars: route intraperitoneal. A digest of the protocol:
as §4

The test system of test [17] is Rattus norvegicus. The test can be described thus: Anxiolytic activity in Wistar rat assessed as number of entries into closed arms at 1 mg/kg, ip administered 60 mins before evaluation and measured during 5 mins by elevated plus-maze test. In kind it is functional. Particulars: route intraperitoneal. A digest of the protocol:
as §4

Test [18] concerns Rattus norvegicus. The test can be described thus: Anxiolytic activity in Wistar rat assessed as number of entries into open arms at 1 mg/kg, ip administered 60 mins before evaluation and measured during 5 mins by elevated plus-maze test. In kind it is functional. Particulars: route intraperitoneal. A digest of the protocol: as §4
Test [19] relates to Rattus norvegicus. Kind of test: Anxiolytic activity in Wistar rat assessed as time spent into open arms at 1 mg/kg, ip administered 60 mins before evaluation and measured during 5 mins by elevated plus-maze test. The format is functional. As to conditions: route intraperitoneal. A digest of the protocol: as §4

Activity calls are given as the source filed them. No cut-off for these calls is given here.

As to `CCOC(=O)Nc1ccc(N2CCN(c3ccccc3)CC2)cc1`, the Activity is recorded as 38% in the test with Rattus norvegicus [1]; 15.48 with Rattus norvegicus [2]; 15% in the test on Rattus norvegicus [3]; 30% in the test on Rattus norvegicus [5]; 87.6% in the test on Rattus norvegicus [6]; 40.64% in the test on Rattus norvegicus [7]. For the same compound, the results for the Activity in the test with Rattus norvegicus [8], in the test with Rattus norvegicus [10] and with Rattus norvegicus [11] were 20%, 9.19 and 35%, respectively. In addition, the outcome in the test with Rattus norvegicus [4] was Active. In addition, in the test on Rattus norvegicus [9], the outcome was inactive.
With `CC(=O)Nc1ccc(N2CCN(CCc3ccccc3)CC2)cc1`, the Activity is 13.86 with Rattus norvegicus [2], 53.67% in the test with Rattus norvegicus [6], 25.98% in the test on Rattus norvegicus [7] and 10.26 with Rattus norvegicus [10].
In the case of `O=C(Nc1ccc(N2CCN(c3ccccc3)CC2)cc1)c1ccc(Cl)nc1`, the Activity in the test on Rattus norvegicus [2] is reported as 16.46; in the test on Rattus norvegicus [6] it was 56.94%; in the test on Rattus norvegicus [7] it was 27.48%; with Rattus norvegicus [10], 11.94.
Take `COc1ccccc1N1CCN(c2ccc(NC(C)=O)cc2)CC1`: the Activity in the test on Rattus norvegicus [2] turned out to be 15.45; with Rattus norvegicus [6] it was 58.77%; in the test with Rattus norvegicus [7], 28.74%; in the test on Rattus norvegicus [10], 9.01.
Turning to `COc1ccccc1N1CCN(c2ccc(NC(=O)c3ccc(Cl)nc3)cc2)CC1`, the Activity was 15.26 in the test on Rattus norvegicus [2], 54.69% in the test with Rattus norvegicus [6], 28.42% in the test on Rattus norvegicus [7] and 10.93 in the test with Rattus norvegicus [10].
Consider `CCOC(=O)Nc1ccc(N2CCN(c3ccccc3Cl)CC2)cc1`, for which the Activity in the test on Rattus norvegicus [2] was 13.98; in the test on Rattus norvegicus [6], 58.98%; in the test on Rattus norvegicus [7], 30.27%; in the test on Rattus norvegicus [10] it was 9.75.
With `O=C(Nc1ccc(N2CCN(c3ccccc3Cl)CC2)cc1)c1ccc(Cl)nc1`, the Activity with Rattus norvegicus [2] stood at 12.98; with Rattus norvegicus [6], 53.67%; in the test on Rattus norvegicus [7], 24.56%; with Rattus norvegicus [10] it was 9.8.
As to `O=C(Nc1ccc(N2CCN(CCc3ccccc3)CC2)cc1)c1ccc(Cl)nc1`, the Activity in the test on Rattus norvegicus [2] stood at 14.48; in the test on Rattus norvegicus [6], 50.58%; in the test on Rattus norvegicus [7], 22.9%; in the test on Rattus norvegicus [10], 11.17.
For `CCOC(=O)Nc1ccc(N2CCN(c3ccccc3OC)CC2)cc1`, the Activity with Rattus norvegicus [1] worked out at 32%; in the test on Rattus norvegicus [2], 18.21; in the test on Rattus norvegicus [3], 12%; with Rattus norvegicus [5], 24%; in the test on Rattus norvegicus [6] it was 84.36%; in the test on Rattus norvegicus [7] it was 35.23%. The Activity is reported as 17% in the test on Rattus norvegicus [8], 11.8 in the test with Rattus norvegicus [10] and 20% in the test with Rattus norvegicus [11]. Also, the result with Rattus norvegicus [4] was Active.
With `O=C1CC2(CCCC2)CC(=O)N1CCCCN1CCN(c2ncccn2)CC1` [BUSPIRONE], the Activity worked out at 85.56% in the test with Rattus norvegicus [12], 37.52% in the test with Rattus norvegicus [13], 8.91 in the test on Rattus norvegicus [14] and 14.26 in the test on Rattus norvegicus [15].
In the case of `CC(=O)Nc1ccc(N2CCN(c3ccccc3Cl)CC2)cc1`, the Activity in the test on Rattus norvegicus [2] was determined as 16.82; in the test on Rattus norvegicus [6], 57.3%; in the test with Rattus norvegicus [7], 26.89%; with Rattus norvegicus [10], 12.3.
On to `CC(=O)Nc1ccc(N2CCN(c3ccccc3)CC2)cc1`, for which the Activity with Rattus norvegicus [2] came out at 14.28; with Rattus norvegicus [6] it was 62.67%; in the test with Rattus norvegicus [7], 29.42%; with Rattus norvegicus [10], 10.08.
Turning to `CCOC(=O)Nc1ccc(N2CCN(CCc3ccccc3)CC2)cc1`, the Activity turned out to be 13.85 in the test on Rattus norvegicus [2], 53.94% with Rattus norvegicus [6], 28.49% in the test on Rattus norvegicus [7] and 9.91 in the test with Rattus norvegicus [10].
For the compound `CN1C(=O)CN=C(c2ccccc2)c2cc(Cl)ccc21` [DIAZEPAM], the Activity with Rattus norvegicus [16] was 18.47; in the test with Rattus norvegicus [17] it was 10.13; with Rattus norvegicus [18] it was 45.16%; in the test on Rattus norvegicus [19], 105.36%.
